# Source: ChEMBL document CHEMBL4257467, “Synthesis and pharmaceutical characterization of site specific mycophenolic acid-modified Xenopus glucagon-like peptide-1 analogs” (Medchemcomm, 2018)
# Calls of active or inactive are those of the source. *1 amine or outer side, *2 acyl side, *3 side chain or, on linkers, in order; H or OH if unused. Side-chain parts run from the residue outwards. The star is where a group is joined. Mycophenolyl = COc1c(C)c2c(c(O)c1C/C=C(\C)CCC(=O)*)C(=O)OC2; γGlu = O=C(O)[C@H](CCC(=O)[*:2])N[*:1]; 12Ado = NCCCCCCCCCCCC(=O)O; Ahx = NCCCCCC(=O)O
# Tests used:
# Mus musculus [1] = assay: Antidiabetic activity in Kunming mouse assessed as reduction in blood glucose AUC at 25 nmol/kg, ip pretreated for 30 mins followed by glucose-challenge and measured after 15 to 120 mins by IPGTT; assay type: functional, organism-based
# Outline: (§1)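 Male Kunming mice (20–25 g, n = 6) fasted overnight. Peptide or saline 25 nmol kg−1 ip at −30 min, ip glucose 2 g kg−1 at 0 min. Tail-vein blood glucose by glucometer at −30, 0, 15, 30, 60 and 120 min. Glucose AUC0–120min calculated; means ± SD.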
# Mus musculus [2] = assay: Antidiabetic activity in Kunming mouse assessed as reduction in blood glucose level at 25 nmol/kg, ip pretreated for 30 mins followed by glucose-challenge and measured after 15 to 120 mins by IPGTT; assay type: functional, organism-based; outline: as §1
# [3] = molecular target: Glucagon-like peptide 1 receptor (Homo sapiens, UniProt P43220); assay: Agonist activity at human GLP1 receptor expressed in HEK293 cells assessed as increase in cAMP level after 30 mins by HTRF method; assay type: functional, cell-based
# Sequence of Glucagon-like peptide 1 receptor (P43220 whole entry): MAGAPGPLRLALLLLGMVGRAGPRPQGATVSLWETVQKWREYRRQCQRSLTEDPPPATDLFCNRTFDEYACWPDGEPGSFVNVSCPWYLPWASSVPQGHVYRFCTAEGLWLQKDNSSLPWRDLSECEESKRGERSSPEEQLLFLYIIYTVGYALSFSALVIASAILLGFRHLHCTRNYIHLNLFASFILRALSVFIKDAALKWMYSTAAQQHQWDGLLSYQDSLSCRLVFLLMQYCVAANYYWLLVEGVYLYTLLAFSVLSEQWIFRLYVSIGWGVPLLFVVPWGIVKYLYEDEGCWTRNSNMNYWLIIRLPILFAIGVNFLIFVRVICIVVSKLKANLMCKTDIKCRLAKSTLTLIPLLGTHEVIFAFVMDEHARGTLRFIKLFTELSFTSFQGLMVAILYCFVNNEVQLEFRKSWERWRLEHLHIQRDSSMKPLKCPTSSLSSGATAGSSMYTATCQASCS
# Outline: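 HEK293 cells stably expressing human GLP-1 receptor, thawed, suspended in DMEM with 20 mM HEPES, 2 mM L-Glu, 0.5% FBS, 1% pen-strep. Compounds dissolved in DMSO, diluted in assay buffer to 1 × 10−13–1 × 10−6 M final, 30 min at 37 °C in 5% CO2. cAMP read by HTRF. EC50 as means ± SD of three individual experiments, n = 3.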
# [4] = Half life in Sprague-Dawley rat plasma at 0.5 mL by LC-MS/MS analysis; assay type: ADME, cell-free; conditions: Sprague-Dawley
# Outline: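 Plasma from male Sprague-Dawley rats (200–250 g). Peptide in PBS pH 7.4 added to initial 1000 ng ml−1 and incubated at 37 °C for 48 h. Samples at 2, 4, 8, 12, 24, 36, 48 h precipitated with acetonitrile containing 2% formic acid, centrifuged, analysed by LC-MS/MS in MRM mode. Degradation curves in triplicate.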
# Albumin = Albumin (Homo sapiens, UniProt P02768); assay: Binding affinity to human serum albumin after 60 mins by ultrafiltration-based HPLC analysis; assay type: ADME; conditions: human serum albumin, read-out: PB (converted)
# Sequence of Albumin (P02768 whole entry): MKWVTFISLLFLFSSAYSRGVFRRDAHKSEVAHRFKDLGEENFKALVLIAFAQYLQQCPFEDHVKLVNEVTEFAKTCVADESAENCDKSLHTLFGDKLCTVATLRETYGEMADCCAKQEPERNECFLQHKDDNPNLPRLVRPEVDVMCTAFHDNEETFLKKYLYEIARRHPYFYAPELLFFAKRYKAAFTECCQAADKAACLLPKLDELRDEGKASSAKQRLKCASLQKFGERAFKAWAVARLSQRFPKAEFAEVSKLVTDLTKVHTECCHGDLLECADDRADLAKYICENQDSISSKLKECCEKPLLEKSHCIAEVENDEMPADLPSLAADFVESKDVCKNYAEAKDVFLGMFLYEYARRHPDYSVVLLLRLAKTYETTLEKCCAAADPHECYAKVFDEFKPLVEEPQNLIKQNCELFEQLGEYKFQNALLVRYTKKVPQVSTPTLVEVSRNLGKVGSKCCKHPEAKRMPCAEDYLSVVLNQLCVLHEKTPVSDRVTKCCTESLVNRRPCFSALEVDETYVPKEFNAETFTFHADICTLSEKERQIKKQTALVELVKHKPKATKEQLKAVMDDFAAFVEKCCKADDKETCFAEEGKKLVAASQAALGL
# Outline: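 Peptide in PBS pH 7.4 (100 μg ml−1) mixed with HSA (10 mg ml−1 in PBS), incubated 60 min at 37 °C. Ultrafiltration through 30 kDa cutoff filter, 30 min at 3500 rpm. Free compound in filtrate by HPLC. Membrane adsorption checked (<4%). Repeated three times.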
# Mus musculus [5] = assay: Antidiabetic activity in C57BL/6J m+/+ Lepr db mouse assessed as reduction in blood glucose AUC (0 to 120 mins) at 50 nmol/kg, ip administered once daily for 5 weeks followed by glucose challenge by IPGTT; assay type: functional, organism-based
# Mus musculus [6] = assay: Antidiabetic activity in C57BL/6J m+/+ Lepr db mouse assessed as non-fasting blood glucose levels at 50 nmol/kg, ip administered once daily for 5 weeks measured every 4 days during compound dosing; assay type: functional
# Mus musculus [7] = assay: Antidiabetic activity in C57BL/6J m+/+ Lepr db mouse assessed as change in blood glucose level at 50 nmol/kg, ip administered once daily for 5 weeks followed by glucose challenge measured after 15 to 120 mins by IPGTT; assay type: functional, organism-based
# Mus musculus [8] = assay: Antidiabetic activity in C57BL/6J m+/+ Lepr db mouse assessed as plasma insulin level at 25 nmol/kg, ip pretreated for 30 mins followed by glucose challenge and measured after 15 mins by ELISA; assay type: functional
# Outline: (§2)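 Male db/db mice (30–40 g, 9 weeks, n = 6) fasted 18 h. Saline or peptide 25 nmol kg−1 ip at −30 min, ip glucose 1 g kg−1 at 0 min. Tail-vein glucose by glucometer at −30, 0, 10, 15, 30, 45, 60, 120 min. Plasma insulin by mouse insulin ELISA. AUC0–120min for glucose and insulin calculated; means ± SD.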
# Mus musculus [9] = assay: Hypoglycemic activity in C57BL/6J m+/+ Lepr db mouse assessed as blood glucose level at 25 nmol/kg, ip pretreated for 30 mins followed by glucose challenge and measured after 15 mins by IPGTT; assay type: functional; outline: as §2
# Mus musculus [10] = assay: Hepatotoxicity in C57BL/6J m+/+ Lepr db mouse assessed as serum ALT level at 50 nmol/kg, ip administered once daily for 5 weeks (reference value: 61.4 +/- 10 IU/L); assay type: toxicity, organism-based; conditions: in vivo, 840 h
# Mus musculus [11] = assay: Hypoglycemic activity in C57BL/6J m+/+ Lepr db mouse assessed as blood glucose AUC (0 to 120 mins) at 25 nmol/kg, ip pretreated for 30 mins followed by glucose challenge by IPGTT; assay type: functional, organism-based; outline: as §2
# Mus musculus [12] = assay: Toxicity in C57BL/6J m+/+ Lepr db mouse assessed as HDL-cholesterol level at 50 nmol/kg, ip administered once daily for 5 weeks (reference value: 1.7 +/- 0.3 mmol/L); assay type: organism-based; conditions: in vivo, 840 h
# Mus musculus [13] = assay: Hypoglycemic activity in non-fasting C57BL/6J m+/+ Lepr db mouse assessed as reduction in blood glucose AUC (0 to 48 hrs) at 25 to 100 nmol/kg, ip by glucometric method; assay type: functional, organism-based
# Outline: (§3)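 Non-fasting male db/db mice (30–40 g, 9 weeks, n = 6) with free food and water. Single ip dose at 0 h: liraglutide 25 nmol kg−1, test peptides 25 or 100 nmol kg−1, or saline. Blood glucose by glucometer at 0, 2, 4, 6, 12, 24, 48 h. Rebound time to >15 mmol L−1 and AUC0–48h derived; means ± SD.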
# Mus musculus [14] = assay: Antidiabetic activity in C57BL/6J m+/+ Lepr db mouse assessed as serum triglyceride level at 50 nmol/kg, ip administered once daily for 5 weeks (reference value: 2.3 +/- 0.3 mmol/L); assay type: functional
# Mus musculus [15] = assay: Antidiabetic activity in C57BL/6J m+/+ Lepr db mouse assessed as reduction in body weight gain at 50 nmol/kg, ip administered once daily for 5 weeks measured every 4 days during compound dosing relative to control; assay type: functional; parameters: scale not given: the % may be the effect or the level left
# Mus musculus [16] = assay: Antidiabetic activity in C57BL/6J m+/+ Lepr db mouse assessed as increase in non-fasting plasma insulin levels at 50 nmol/kg, ip administered once daily for 5 weeks measured every 4 days during compound dosing; assay type: functional, organism-based
# Mus musculus [17] = assay: Antidiabetic activity in C57BL/6J m+/+ Lepr db mouse assessed as reduction in food intake at 50 nmol/kg, ip administered once daily for 5 weeks measured every 4 days during compound dosing; assay type: functional, organism-based
# Mus musculus [18] = assay: Hypoglycemic activity in C57BL/6J m+/+ Lepr db mouse assessed as reduction in fasting blood glucose level at 25 nmol/kg, ip pretreated for 30 mins followed by glucose challenge at 6 hrs interval for 24 hrs and measured up to 3 hrs by OGTT; assay type: functional, organism-based
# Outline: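 Male db/db mice (30–40 g, 9 weeks, n = 6) fasted 18 h, given saline or peptide 25 nmol kg−1 ip at −0.5 h. Oral glucose 1.5 g kg−1 at 0 h, repeated every 6 h (6, 12, 18 h) over 24 h. Blood glucose by glucometer at 0, 0.25, 0.5, 1, 2 and 3 h after each load.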
# Mus musculus [19] = assay: Antidiabetic activity in C57BL/6J m+/+ Lepr db mouse assessed as increase in plasma insulin AUC (0 to 120 mins) at 25 nmol/kg, ip pretreated for 30 mins followed by glucose challenge by ELISA; assay type: functional, organism-based; outline: as §2
# Mus musculus [20] = assay: Hypoglycemic activity in non-fasting C57BL/6J m+/+ Lepr db mouse assessed as rebound time from the lowest glucose level (12 mmol/L) to diabetic glucose level (>15 mmol/L) at 100 nmol/kg, ip by glucometric method; assay type: functional; outline: as §3
# Mus musculus [21] = assay: Antidiabetic activity in C57BL/6J m+/+ Lepr db mouse assessed as serum LDL-cholesterol level at 50 nmol/kg, ip administered once daily for 5 weeks (reference value: 2.2 +/- 0.3 mmol/L); assay type: functional
# Mus musculus [22] = assay: Antidiabetic activity in C57BL/6J m+/+ Lepr db mouse assessed as serum total cholesterol level at 50 nmol/kg, ip administered once daily for 5 weeks (reference value: 6.5 +/- 0.4 mmol/L); assay type: functional
# Mus musculus [23] = assay: Antidiabetic activity in C57BL/6J m+/+ Lepr db mouse assessed as reduction in glycated hemoglobin level at 50 nmol/kg, ip administered once daily for 5 weeks relative to control; assay type: functional; parameters: scale not given: the % may be the effect or the level left
# Mus musculus [24] = assay: Hepatotoxicity in C57BL/6J m+/+ Lepr db mouse assessed as serum AST level at 50 nmol/kg, ip administered once daily for 5 weeks (reference value: 75 +/- 7.4 IU/L); assay type: toxicity, organism-based; conditions: in vivo, 840 h
# Mus musculus [25] = assay: Hypoglycemic activity in non-fasting C57BL/6J m+/+ Lepr db mouse assessed as rebound time from the lowest glucose level (12 mmol/L) to diabetic glucose level (>15 mmol/L) at 25 nmol/kg, ip by glucometric method; assay type: functional; outline: as §3
EC50 [3],half-life [4],fraction unbound at 1 h (Albumin),Substance,Activity (Mus musculus [1]),Activity (Mus musculus [2]),Activity (Mus musculus [8]),Activity (Mus musculus [9]),Activity (Mus musculus [19]),also measured
2.8 nM,22.1 h,0.361,H-HGEGTYTNDVTEYLEEEAAK([γGlu-Ahx-Mycophenolyl])EFIEWLIKGKPSSGAPPSKKKKKK-OH,Active,Active,,,,
3.1 nM,39.8 h,0.146,H-HGEGTYTNDVTEYLEEEAAK([γGlu-12Ado-Mycophenolyl])EFIEWLIKGKPSSGAPPSKKKKKK-OH,Active,Active,18 mIU/L,1.07e+07 nmol/L,Active,Activity (Mus musculus [5]): Active; Activity (Mus musculus [6]): 11.2 to 14.9 mmol/L; Activity (Mus musculus [7]): Active; Activity (Mus musculus [10]): 56.9 IU/L; Activity (Mus musculus [11]): Active; Activity (Mus musculus [12]): 1.6 mmol/L; Activity (Mus musculus [13]): Active; Activity (Mus musculus [14]): 1.4 mmol/L; Activity (Mus musculus [15]): 55%; Activity (Mus musculus [16]): Active; Activity (Mus musculus [17]): Active; Activity (Mus musculus [18]): Active; Time (Mus musculus [20]): 38.4 h; Activity (Mus musculus [21]): 1.4 mmol/L; Activity (Mus musculus [22]): 4.5 mmol/L; Activity (Mus musculus [23]): 6.7%; Activity (Mus musculus [24]): 62.4 IU/L; Time (Mus musculus [25]): 23.8 h
,,,SEMAGLUTIDE,Active,Active,17.2 mIU/L,1.1e+07 nmol/L,Active,
